Measured values from the EternaBench riboswitch data.

Tested on: MS2 coat protein
Test: apparent Kd, MS2 coat protein; higher = weaker binding; RNA-MaP array; FMN 200 µM where present
In short: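 Green signal was scaled to red-channel RNA signal and control-cluster median Fmax, and the apparent Kd was taken as the median of filtered per-cluster binding-curve fits. The binding series used SNAP-549-labelled MS2 coat protein from 0.7 or 1.5 nM, doubling to 3 µM, on designs transcribed by stalled E. coli RNA polymerase on Illumina sequencing-chip clusters. Each series ran without and then with constant ligand in 100 mM Tris-HCl pH 7.5, 80 mM KCl, 4 mM MgCl2, BSA, DTT, yeast tRNA and Tween-20.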

[1] = designed as: ON switch for flavin mononucleotide, no ligand
[2] = ligand present: flavin mononucleotide, designed as: ON switch for flavin mononucleotide
[3] = designed as: OFF switch for flavin mononucleotide, no ligand
[4] = ligand present: flavin mononucleotide, designed as: OFF switch for flavin mononucleotide

Sequence | apparent Kd [1] | apparent Kd [2] | apparent Kd [3] | apparent Kd [4]
GCGAGCAUACAGAAGGGAUCGUCGUAGCGGCUGUCAGGAUAUGUAGCUUGGCCUAAACAUGAGGAUCACCCAUGUAUAAUGCUA | 175 nM | 21 nM | – | –
GAGUAGUUGAAAGGAUAUUGAUUGUUAUAGAAUCAAGAAGGUUCUAACAUGAGGAUCACCCAUGUAGGACUAUUCCUGUGUAUC | 12.3 nM | 9.66 nM | – | –
CAUACACAUGAGGAUCACCCAUGUGAGGAUAUGCGUACGUAAUCCGUAGGAGACGUGCGCAGAAGGCGCGAGGU | – | – | 56.6 nM | 44 nM
CCUCAGUAAGGAUAUCAGCUUAGUAGGUUGGUAAUGAGAGCUGAGAAGGUACAUGAGGAUCACCCAUGUUAGUU | – | – | 26.1 nM | 80.8 nM
GCACGAGACUAAGGAUAUGGAGUGUCUACAUUAAACAUGAGGAUCACCCAUGUAGGGAGUAUGAUUCAGAAGGUAGAGACGUGC | 331 nM | 48.3 nM | – | –
GGAUAGCACAGAGGAUAUACGUGCUAGAGAUACUAGCAAAAUUUCCUCACAUGAGGAUCACCCAUGUAGAAGGCUGUCCUAUCG | – | – | 4.44 nM | 5.5 nM
ACAUGGUAGUAGAAGGGUAUUACUUUAGAUACAACCAUUUGUAUUGUUUAUACAGGAUAUGCUUACAUGAGGAUCACCCAUGUU | – | – | 11.3 nM | 11.1 nM
GAGUACAUCGGAGGAUAUCAUGUAAAUACAUGAGGAUCACCCAUGUCGAUGGAGACAUCGGAGAUUGAGAAGGCCGAUGUACCG | 180 nM | 8.63 nM | – | –
CGAAAAUUUCAGAAGGACCGAUUCCACAUGAGGAUCACCCAUGUCGAUGGUAGGAUAUGGAGUUGUGGACAGGGCGGAUGUACC | 72.1 nM | 8.92 nM | – | –
AUAUAUAGUGUGAGGAUAUGCUGGUCCUUGGAUCAGCAGAAGGCACAUGAGGAUCACCCAUGUAGUUAAAUAUA | – | – | 36 nM | 107 nM
UCAUCGGCAGGAUAUACGAAAGGAGAACUUCUGCGCAAGAUACAUGAGGAUCACCCAUGUAGAAGGGUCGUAUG | – | – | 27.8 nM | 88.7 nM
UCAGUCAUGUAAGGAUAUGCAGCCGUUUCGGCUGCAGAAGGUACUAUAAUUACAUGAGGAUCACCCAUGUUAUAAAAUUUAUAU | 52.5 nM | 19.9 nM | – | –
ACCAUUUACUAAUUGUCUAUACAUGAGGAUCACCCAUGUUAUGAGGAUAUCAUCGUGAAACACGAUGAGAAGGCAUAGCAUUCG | – | – | 64.5 nM | 213 nM
GCAGCUCCUGACAUGAGGAUCACCCAUGUUCAAUUGUUGAGUCAGGAUAUAGUCUAGAAACUAGACUAGAAGGGAUAUGCUGCU | 12.3 nM | 10.8 nM | – | –
AAUAAACUCACAGGAUAUAGCAGAGAUCGCGUGAACUUACAGGCGACGAUGCUAGAAGGGUGACCACAUGAGGAUCACCCAUGU | 673 nM | 120 nM | – | –
UGUUAGUAGUGAGGAUAUACAUACACCUUACAUGAGGAUCACCCAUGUUUUAAGAUUGAUAGAUAGUAGAAGGCACAUGAUGAU | 59 nM | 23 nM | – | –
UAAAUGUCAGGAUAUUGUUAAUUUAGUUGUUUGUAUUAGUUCGAGAAGGGACAUGAGGAUCACCCAUGUUGUUU | – | – | 28.9 nM | 31.1 nM
ACACGGUAUGUAGGAUAUGCAUAGCAUUGCUAUGCAGAAGGACAUGAGGAUCACCCAUGUAUGUAUUCCAUACUAAUCCCGUGC | – | – | 6.03 nM | 6 nM
AAAACAUGAGGAUCACCCAUGUAAAGAUCGGUUAAUAGAAGUGAGGAUAUACGAAGUUAAAGCUGGUAGAAGGCACUGGGUACA | 34.7 nM | 33.2 nM | – | –
GGACCGCGCAGAAUUGGCGGCCGGCAGGAUAUGACAUGAGGAUCACCCAUGUGAACUCCAUUGGGUCAGAAGGGCCACGACACA | – | – | 21.1 nM | 66.8 nM
AGUCUGCUAGGAUAUACAUGAGGAUCACCCAUGUCUAUCAAAAGACUAUUAACCUGGUGUAGAAGGAGCUUGUA | – | – | 11.1 nM | 12.5 nM
GCUGCAUAGGCAGGAUAUGCAAAAAACGAUGCAAAGCAUCGAAAAAAAACAUGAGGAUCACCCAUGUAGAAGGGCCUGUGCAGU | – | – | 22.6 nM | 20.8 nM
GACACUAUGUUUGUCAGAUAGAGAGAGGAUAUGGCUCAUGUGACAUGAGGAUCACCCAUGUAUAAUCAGAAGGCUCGAGUACGA | 45.9 nM | 16.3 nM | – | –
